Compound activity deposited in PubChem by Johns Hopkins Ion Channel Center.
KCNQ1 block: blocks the human KCNQ1 potassium channel; B-score at 10 µM; 310,000 compounds, 1.3% hits; P51787; CHO-K1 KCNQ1, FluxOR thallium flux fluorescence; stronger effect = higher value;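 active means compounds whose thallium flux B-score, printed positive for inhibition, exceeds three library SD while starting fluorescence stays within three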;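 further: channel opened by potassium depolarization with thallium stimulus after 20 min compound exposure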
KCNK9 inh: blocks the human KCNK9 two-pore domain potassium channel. Q9NPC2. HEK293 KCNK9, FluxOR thallium flux fluorescence; stronger effect = lower value. B-score at 10 µM. 310,000 compounds, 1.2% hits;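 active means ratio B-score over 3 SD below the library mean, with starting fluorescence within 5 SD of its mean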;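 further: negative B-score means less thallium flux so channel inhibition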
Target sequence (Q9NPC2 whole entry, looked up, the tested form may be a part): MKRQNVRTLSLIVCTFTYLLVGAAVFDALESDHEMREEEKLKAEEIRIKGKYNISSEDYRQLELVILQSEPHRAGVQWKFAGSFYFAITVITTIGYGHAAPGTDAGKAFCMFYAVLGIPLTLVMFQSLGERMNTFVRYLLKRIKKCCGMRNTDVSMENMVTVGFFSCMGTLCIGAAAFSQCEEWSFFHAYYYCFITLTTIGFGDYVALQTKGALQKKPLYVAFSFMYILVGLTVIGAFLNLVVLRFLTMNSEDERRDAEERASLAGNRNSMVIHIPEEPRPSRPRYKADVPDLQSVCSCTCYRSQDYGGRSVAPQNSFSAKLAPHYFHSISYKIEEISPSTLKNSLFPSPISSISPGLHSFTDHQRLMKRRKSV
KCNK3 block: human KCNK3 channel inhibition, primary screen. O14649. AID 602410. B-score at 10 µM. CHO-KCNK3 thallium flux, FluxOR fluorescence; stronger effect = lower value. 340,000 compounds, 0.84% hits;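 active means B-score under library mean minus 4 SD, starting fluorescence ratio at most library mean plus 5 SD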;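 further: more negative B-score means stronger inhibition of thallium flux through KCNK3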
KCNQ1 act: potentiators or activators of human KCNQ1 potassium channel. P51787. CHO-K1 KCNQ1, thallium flux FluxOR fluorescence; stronger effect = higher value. B-score at 10 µM. 310,000 compounds, 0.35% hits. AID 2648;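 active means fluorescence ratio B-score, a plate-corrected score, at least three library SD, with initial intensity B-score within 5 SD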
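Medium – assay buffer, equal DMSO in all wells · Material – CHO-K1 cell line with stable KCNQ1 potassium channel expression · Signal – kinetic FluxOR thallium fluorescence, 10-s 1-Hz baseline, 110-s post-stimulus read · Compound – single concentration per compound, DMSO matched to controls · Schedule – 37 °C overnight plating, 90-min dark dye load, 20-min compound pretreatment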
hERG rescue: hERG (human) protection from proarrhythmic block. Q12809. CHO-hERG, FluxOR thallium flux, dofetilide IC70 present. activation (rescue from dofetilide block), less the hit threshold, % at 10 µM. 310,000 compounds, 0.51% hits;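 active means activation above the mean of controls blocked by dofetilide plus 5 SD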;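 further: thallium influx through hERG after potassium depolarization seen as dye fluorescence rise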
KCNK9 block conf: human KCNK9 inhibitor confirmation. shares compounds with KCNK9 inh. HEK293 KCNK9 cells, FluxOR thallium flux fluorescence. inhibition, % at 10 µM. 4,900 compounds, 43% hits. AID 492992;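 active means thallium signal inhibited by more than 5 SD of the compound-free buffer control wells, on both duplicate plates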;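 further: 0% = assay buffer control wells without compound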
Kir2-1 spec: selectivity of KCNK9 modulators against mouse Kir2.1. 4,900 compounds, 4% hits. Kir2.1 cells, FluxOR thallium flux fluorescence. AID 492993. inhibition, % at 10 µM. shares compounds with KCNK9 inh;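 active means thallium signal drop more than 5 SD beyond the mean of the no-compound control wells, seen in both duplicate plates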;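 further: signal is fluorescence rise after thallium addition divided by baseline fluorescence; plate controls were assay buffer only for no effect and full block by chlorpromazine control for full effect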
HEK293 Tl ctr: non-induced cell nonspecific activity of KCNK9 modulators. shares compounds with KCNK9 inh. non-induced KCNK9-HEK293, FluxOR thallium flux. inhibition, % at 10 µM. 4,900 compounds, 40% hits;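 active means thallium signal drop beyond 5 SD of the untreated control mean, on both duplicate plates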;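 further: plate controls were buffer only IC0 wells for no effect and SID17386958 at its maximal inhibitory level for full effect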
An asterisk follows results filed as active. This is a sample that favours compounds with a hit; in the whole collection about 3.1% have one here.

`CCOC(=O)N1CCN(C(=O)c2cc(-c3ccc(OCC)cc3)nc3ccccc23)CC1` gave KCNQ1 block inactive, KCNK9 inh inactive, KCNK3 block inactive, KCNQ1 act inactive and hERG rescue -19.
CC(c1ccccc1)C1C(C#N)=C(N)SC(N)=C1C#N (stereo not drawn) was read as KCNQ1 block inactive, KCNK9 inh inactive, KCNK3 block inactive, KCNQ1 act inactive and hERG rescue -8.
CCc1ccc2[nH]c(=O)c(CN(Cc3ccccc3)C(=O)Nc3ccccc3OC)cc2c1 was read as KCNQ1 block inactive, KCNK9 inh inactive, KCNK3 block inactive, KCNQ1 act inactive and hERG rescue -11.
`CC1CCN(S(=O)(=O)c2ccc(NC(=O)C3CCCCC3C(=O)O)cc2)CC1` (stereo not drawn) gave KCNK3 block inactive.
`COc1ccc(C)cc1S(=O)(=O)N(CC(=O)NCc1ccc(Cl)cc1)Cc1ccccc1` gave KCNQ1 block inactive, KCNK9 inh -10*, KCNK3 block inactive, KCNQ1 act inactive, hERG rescue -11, KCNK9 block conf inactive, Kir2-1 spec inactive and HEK293 Tl ctr 40%*.
Cc1ccc(OCCn2cnc(Cl)c2Cl)cc1 was read as KCNQ1 block inactive, KCNK9 inh inactive, KCNK3 block inactive, KCNQ1 act inactive and hERG rescue -4.
`CN(C(=S)Nc1ccc(Oc2ccccc2)cc1)C1CCCCC1` gave KCNQ1 block inactive, KCNK9 inh inactive, KCNK3 block inactive, KCNQ1 act inactive, hERG rescue -7, KCNK9 block conf inactive, Kir2-1 spec inactive and HEK293 Tl ctr inactive.
CN(C)S(=O)(=O)c1ccc(S(=O)(=O)NC2CCOC(C)(C)C2)cc1 (stereo not drawn) was read as KCNQ1 block inactive, KCNK9 inh inactive, KCNK3 block inactive, KCNQ1 act inactive and hERG rescue -8.
For CCOCCOC(=O)Cn1cnc2scc(-c3ccc(C)cc3)c2c1=O the results were KCNQ1 block inactive, KCNK9 inh inactive, KCNK3 block inactive, KCNQ1 act inactive, hERG rescue -5, KCNK9 block conf inactive, Kir2-1 spec inactive and HEK293 Tl ctr inactive.
For O=C(Nc1cc(C(F)(F)F)ccc1Cl)c1ccncc1 the results were KCNQ1 block inactive, KCNK9 inh inactive, KCNK3 block inactive, KCNQ1 act inactive and hERG rescue -4.
For Cc1ccccc1CC1(CO)CCCN(C(=O)c2cc(Cl)ccc2F)C1 (stereo not drawn) the results were KCNQ1 block inactive, KCNK9 inh inactive, KCNK3 block inactive, KCNQ1 act inactive and hERG rescue -13.
Clc1nc(CN2CCOCC2)nc2sc3c(c12)CCC3 was read as KCNQ1 block inactive, KCNK9 inh inactive, KCNK3 block inactive, KCNQ1 act inactive and hERG rescue -8.
Screening CCOc1ccc(CCNC(=O)COC(=O)Cn2nc(C)c([N+](=O)[O-])c2C)cc1OCC returned KCNQ1 block inactive, KCNK9 inh inactive, KCNK3 block inactive, KCNQ1 act inactive and hERG rescue -12.
`NS(=O)(=O)c1ccc(CCNC(=O)CN2CCCCCC2)cc1` gave KCNQ1 block inactive, KCNK9 inh inactive, KCNK3 block inactive, KCNQ1 act inactive and hERG rescue -4.
Cc1ccccc1C(=O)NNC(=S)NC(=O)c1cccs1 was read as KCNQ1 block inactive, KCNK9 inh inactive, KCNK3 block inactive, KCNQ1 act inactive and hERG rescue -8.
Screening O=C(Nc1c(S(=O)(=O)c2ccc(Cl)cc2)csc1Br)c1ccccc1Cl returned KCNQ1 block inactive, KCNK9 inh -11*, KCNK3 block inactive, KCNQ1 act inactive, hERG rescue -5, KCNK9 block conf 38%*, Kir2-1 spec inactive and HEK293 Tl ctr 35%*.
Screening N#C/C(=C/c1ccc(CNC(=O)C(=O)Nc2cc(Cl)cc(Cl)c2)o1)C(=O)NCc1cccnc1 returned KCNQ1 block inactive, KCNK9 inh -10*, KCNK3 block inactive, KCNQ1 act inactive, hERG rescue -8, KCNK9 block conf inactive, Kir2-1 spec inactive and HEK293 Tl ctr inactive.
Screening CSc1ccccc1-c1n[nH]c(=S)o1 returned KCNQ1 block inactive, KCNK9 inh inactive, KCNK3 block inactive, KCNQ1 act inactive and hERG rescue -7.
For CCOCCOC(=O)COC(=O)c1ccccc1NC(=O)c1ccccc1 the results were KCNQ1 block inactive, KCNK9 inh inactive, KCNK3 block inactive, KCNQ1 act inactive, hERG rescue -13, KCNK9 block conf inactive, Kir2-1 spec inactive and HEK293 Tl ctr inactive.
`Cc1cc(C)c2nc(NNC(=O)c3ccc(S(=O)(=O)N4CCCC(C)C4)cc3)sc2c1` (stereo not drawn) gave KCNQ1 block inactive, KCNK9 inh inactive, KCNK3 block inactive, KCNQ1 act inactive, hERG rescue -12, KCNK9 block conf inactive, Kir2-1 spec inactive and HEK293 Tl ctr inactive.
Screening O=[N+]([O-])c1ccc(C(=S)N2CCC(Cc3ccccc3)CC2)cc1 returned KCNQ1 block inactive, KCNK9 inh -13*, KCNK3 block inactive, KCNQ1 act inactive, hERG rescue -7, KCNK9 block conf inactive, Kir2-1 spec inactive and HEK293 Tl ctr inactive.
`Cc1ccc(C)n1N1C(=O)/C(=C\c2ccc(Cl)cc2)SC1=S` gave KCNQ1 block inactive, KCNK9 inh inactive, KCNK3 block inactive, KCNQ1 act inactive, hERG rescue -13, KCNK9 block conf inactive, Kir2-1 spec inactive and HEK293 Tl ctr inactive.
CCOc1ccc(C(=O)Nc2ccc(N3CCN(C(C)=O)CC3)cc2)cc1[N+](=O)[O-] was read as KCNQ1 block inactive, KCNK9 inh inactive, KCNK3 block inactive, KCNQ1 act inactive and hERG rescue -8.
For Cc1n[nH]c(C)c1Sc1ccccc1N the results were KCNQ1 block inactive, KCNK9 inh inactive, KCNK3 block inactive, KCNQ1 act inactive and hERG rescue 2.
Screening COc1ccc(C)cc1N(CC(=O)Nc1ccc2c(c1)OCCO2)S(C)(=O)=O returned KCNQ1 block inactive, KCNK9 inh inactive, KCNK3 block inactive, KCNQ1 act inactive and hERG rescue -6.
